Assays:
[1] = biological target: T1, Human immunodeficiency virus type 1 integrase (Human immunodeficiency virus 1, UniProt Q7ZJM1); test: Inhibitory concentration against 3'processing of HIV-1 Integrase
[2] = biological target: T1, Human immunodeficiency virus type 1 integrase; test: Inhibitory concentration against integration of HIV-1 Integrase
HeLa [3] = test: Antiviral activity against human immuno deficiency virus type 1 in HeLa H1-JC.37 cells; format: functional, cell-based
Summary of the method: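 HIV-1 focal infectivity assay in HeLa H1-JC.37 indicator cells (HeLa CD4 expressing human CCR5, naturally CXCR4). Foci immunostained with monoclonal antibody 22-6 at 1/800 and counted under a dissecting microscope at 30× to 100×. Plotted as percentage of no-drug control foci against inhibitor concentration; EC50 from best-fit line of linear portion; at least three separate experiments.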

HeLa [4] = test: Ratio of cytotoxicity for HeLa H1-JC.37 cells (IC50) to antiviral activity against HIV-1 (EC50); format: functional, Homo sapiens
Summary of the method: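 Ratio of cytotoxic IC50 to antiviral EC50 in HeLa H1-JC.37 cells (HeLa CD4 expressing CCR5). EC50 came from an HIV-1 focal infectivity assay: mAb 22-6 (1/800) immunostaining, foci counted at 30× to 100×, best-fit linear portion of % no-drug control foci versus concentration, at least three experiments. IC50 came from an MTS proliferation assay, same fitting, at least two experiments.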

HeLa [5] = test: Cytotoxicity for HeLa H1-JC.37 cells using MTS assay; format: functional, cell-based; settings: Homo sapiens
Summary of the method: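 HeLa H1-JC.37 cell proliferation measured by MTS assay under manufacturer's recommended conditions. Data plotted as percentage of no-drug control against inhibitor concentration; IC50 for 50% inhibition of proliferation taken from best-fit line of linear portion of plot; at least two separate experiments.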

T1 sequence (Q7ZJM1 whole entry): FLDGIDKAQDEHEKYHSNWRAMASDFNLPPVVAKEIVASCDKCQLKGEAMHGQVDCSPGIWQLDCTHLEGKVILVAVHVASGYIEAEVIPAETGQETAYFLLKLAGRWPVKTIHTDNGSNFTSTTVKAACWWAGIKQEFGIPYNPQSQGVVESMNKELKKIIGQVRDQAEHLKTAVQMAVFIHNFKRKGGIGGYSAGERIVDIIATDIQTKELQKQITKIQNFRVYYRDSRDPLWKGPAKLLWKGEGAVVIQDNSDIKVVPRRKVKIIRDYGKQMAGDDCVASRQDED

| SMILES | IC50 [1] [µM] | IC50 [2] [µM] | EC50 (HeLa [3]) [µM] | Selectivity index (HeLa [4]) | IC50 (HeLa [5]) [µM] |
| --- | --- | --- | --- | --- | --- |
| COc1cc(/C=C/S(=O)(=O)CS(=O)(=O)/C=C/c2ccc(C(C)=O)c(OC)c2)ccc1C(C)=O | > 1000 | > 1000 | – | – | – |
| O=S(=O)(/C=C/c1ccc(OCc2ccccc2)c(OCc2ccccc2)c1)CS(=O)(=O)/C=C/c1ccc(OCc2ccccc2)c(OCc2ccccc2)c1 | 700 | 700 | – | – | – |
| O=S(=O)(/C=C/c1cc(O)c(O)c(O)c1)CS(=O)(=O)/C=C/c1cc(O)c(O)c(O)c1 | 1.8 | 0.9 | 0.3 | 563 | 169 |
| O=C(O)C(=O)CC(=O)c1cc(OCc2ccccc2)cc(OCc2ccccc2)c1 | > 1000 | – | 0.78 | – | – |

More lines, main results first:

| IC50 [1] [µM] | IC50 [2] [µM] | EC50 (HeLa [3]) [µM] | SMILES | Selectivity index (HeLa [4]) | IC50 (HeLa [5]) [µM] |
| --- | --- | --- | --- | --- | --- |
| 50 | 50 | 1.3 | COc1cc(/C=C/S(=O)(=O)CS(=O)(=O)/C=C/c2cc(O)c(O)c(OC)c2)cc(O)c1O | 22 | 29 |
| 80 | 80 | 4.5 | COc1cc(/C=C/S(=O)(=O)CS(=O)(=O)/C=C/c2ccccc2)cc(O)c1O | 4.3 | 19 |
| 4 | 5 | 2.4 | O=S(=O)(/C=C/c1ccc(O)c(O)c1)CS(=O)(=O)/C=C/c1ccc(O)c(O)c1 | 78 | 187 |
